# According to ChEMBL document CHEMBL1137875, “The identification and optimization of 2,4-diketobutyric acids as flap endonuclease 1 inhibitors” (Bioorg Med Chem Lett, 2004):
# Assays:
# [1] = target: T1, DNA excision repair protein ERCC-5 (Homo sapiens, UniProt P28715); assay: Concentration required for 50% inhibition of Xeroderma pigmentosum G
# T1 sequence (P28715 whole entry): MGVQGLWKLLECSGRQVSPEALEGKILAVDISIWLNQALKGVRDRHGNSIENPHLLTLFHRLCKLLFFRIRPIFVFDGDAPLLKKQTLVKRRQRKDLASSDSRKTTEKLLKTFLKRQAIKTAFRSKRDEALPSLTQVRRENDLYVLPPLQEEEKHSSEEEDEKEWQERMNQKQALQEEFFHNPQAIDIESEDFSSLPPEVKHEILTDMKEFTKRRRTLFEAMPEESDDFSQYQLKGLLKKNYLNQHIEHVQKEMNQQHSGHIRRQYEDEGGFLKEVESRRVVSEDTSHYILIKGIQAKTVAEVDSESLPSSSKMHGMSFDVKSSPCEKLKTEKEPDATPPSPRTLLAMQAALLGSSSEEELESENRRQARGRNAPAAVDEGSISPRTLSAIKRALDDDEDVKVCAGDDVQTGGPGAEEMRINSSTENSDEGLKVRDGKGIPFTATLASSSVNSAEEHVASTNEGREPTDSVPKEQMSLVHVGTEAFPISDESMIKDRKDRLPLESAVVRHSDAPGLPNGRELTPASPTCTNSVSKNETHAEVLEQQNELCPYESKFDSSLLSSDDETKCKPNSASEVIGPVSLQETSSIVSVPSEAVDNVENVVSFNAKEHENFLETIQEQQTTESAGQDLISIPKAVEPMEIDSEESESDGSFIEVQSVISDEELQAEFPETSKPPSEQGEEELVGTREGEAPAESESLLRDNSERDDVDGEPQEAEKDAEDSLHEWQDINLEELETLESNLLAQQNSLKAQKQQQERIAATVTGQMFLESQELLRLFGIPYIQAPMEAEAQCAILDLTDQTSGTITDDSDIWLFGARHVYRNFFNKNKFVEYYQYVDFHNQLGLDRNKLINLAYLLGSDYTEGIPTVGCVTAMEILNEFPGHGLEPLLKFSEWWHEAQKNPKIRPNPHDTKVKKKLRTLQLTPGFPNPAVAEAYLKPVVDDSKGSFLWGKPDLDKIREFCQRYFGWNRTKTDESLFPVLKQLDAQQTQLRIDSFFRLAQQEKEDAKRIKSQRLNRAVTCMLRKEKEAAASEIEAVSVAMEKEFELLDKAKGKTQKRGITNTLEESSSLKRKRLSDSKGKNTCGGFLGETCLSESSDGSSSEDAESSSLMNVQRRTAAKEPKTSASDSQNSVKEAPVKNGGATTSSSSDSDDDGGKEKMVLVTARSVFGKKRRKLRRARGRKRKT
# Summary of the method: (§1)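 Fluorescence nuclease assay with 5 pmol BVT substrate in buffer at pH 8.0 containing 10 mM MgCl₂, 0.5 mM 2-mercaptoethanol, BSA and circular plasmid. Enzyme was 180 U FEN1 or 50 ng XPG. Reactions ran 90 min at room temperature and were stopped with 0.025% SDS/12.5 mM EDTA. Fluorescence was read at 485 nm excitation/538 nm emission.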
# [2] = target: Flap endonuclease 1 (Homo sapiens, UniProt P39748); assay: Concentration required for 50% inhibition of Flap endonuclease-1; summary of the method: as §1
# Flap endonuclease 1, sequence (P39748 whole entry): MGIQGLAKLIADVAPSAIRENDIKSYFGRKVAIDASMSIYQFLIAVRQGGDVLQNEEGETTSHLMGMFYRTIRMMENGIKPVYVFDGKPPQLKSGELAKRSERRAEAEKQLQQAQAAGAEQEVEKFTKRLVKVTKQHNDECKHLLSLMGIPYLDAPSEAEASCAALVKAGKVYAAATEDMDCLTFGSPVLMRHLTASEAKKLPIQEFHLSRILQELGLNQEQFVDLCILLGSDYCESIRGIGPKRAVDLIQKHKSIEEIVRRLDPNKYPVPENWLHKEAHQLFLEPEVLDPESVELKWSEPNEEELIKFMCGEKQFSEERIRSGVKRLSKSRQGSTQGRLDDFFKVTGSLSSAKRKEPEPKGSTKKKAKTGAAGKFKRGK
SMILES,IC50 [1],IC50 [2]
O=C(O)C(=O)CC(=O)c1ccco1,41 µM,64.2 µM
O=C(O)C(=O)Cc1ncc(-c2ccccc2)s1,31.7 µM,46.4 µM
O=C(O)C(=O)CC(=O)c1ccc(-c2ccc(OC(F)(F)F)cc2)s1,0.31 µM,0.44 µM
O=C(O)C(=O)CC(=O)c1cc(Cl)ccc1Cl,7 µM,1.82 µM
CC(C)(C)c1ccc(-c2ccc(C(=O)CC(=O)C(=O)O)o2)cc1,3.13 µM,13.5 µM
O=C(O)C(=O)CC(=O)c1ccc(-c2ccccc2)o1,1.81 µM,1.66 µM
O=C(O)C(=O)CC(=O)c1ccccc1Cl,38.1 µM,3.51 µM
O=C(O)C(=O)CC(=O)c1ccc(Cl)cc1Cl,9.85 µM,5.53 µM
O=C(O)C(=O)CC(=O)c1cccs1,38.7 µM,10.1 µM
O=C(O)C(=O)CC(=O)c1ccc(-c2ccc(Cl)cc2)cc1Cl,1.77 µM,0.41 µM
O=C(O)C(=O)CC(=O)c1cccc(Cl)c1Cl,22.1 µM,17.7 µM
O=C(O)C(=O)CC(=O)c1cccc(Cl)c1,13.1 µM,6.96 µM
COc1ccc(Cn2nnnc2C(=O)CC(=O)c2ccc(-c3ccccc3)cc2)cc1,52.4 µM,34.3 µM
COc1ccc(-c2ccc(Cl)c(C(=O)CC(=O)C(=O)O)c2)cc1,0.57 µM,0.19 µM
O=C(O)C(=O)CC(=O)c1ccc(-c2ccc(Cl)cc2)o1,0.98 µM,10.8 µM
O=C(O)C(=O)CC(=O)c1ccccc1F,78.5 µM,14.5 µM
CCOc1ccc(-c2ccc(C(=O)CC(=O)C(=O)O)o2)cc1,1.4 µM,11.3 µM
O=C(O)C(=O)CC(=O)c1ccc(-c2ccc(Cl)c(F)c2)s1,0.9 µM,0.57 µM
O=C(c1ccc(Oc2ccccc2)cc1)c1ncc2cccnc2c1O,> 100 µM,29 µM
O=C(O)C(=O)CC(=O)c1ccc(-c2ccccc2Cl)o1,1.85 µM,12.2 µM
O=C(O)C(=O)CC(=O)c1c(Cl)cccc1Cl,> 100 µM,37.9 µM
O=C(O)C(=O)CC(=O)c1ccc(Cl)cc1,12.7 µM,19.3 µM
O=C(CC(=O)c1nnn[nH]1)c1ccc(-c2ccccc2)cc1,> 100 µM,> 100 µM
Cc1ccccc1C(=O)CC(=O)C(=O)O,54.5 µM,12.9 µM

# Further lines, results first:
IC50 [1],IC50 [2],SMILES
1.6 µM,3.5 µM,O=C(O)C(=O)CC(=O)c1ccc(-c2ccccc2)cc1
3.24 µM,3.62 µM,O=C(O)C(=O)CC(=O)c1cccc(-c2ccccc2)c1
1.87 µM,1.75 µM,O=C(O)C(=O)CC(=O)c1ccc(Oc2ccccc2)cc1
1.13 µM,0.33 µM,O=C(O)C(=O)CC(=O)c1cc(-c2ccccc2)ccc1Cl
> 100 µM,> 100 µM,C=C(CC(=O)c1ccc(Oc2ccccc2)cc1)C(=O)O
75.4 µM,24.9 µM,O=C(O)C(=O)CC(=O)c1ccccc1
> 100 µM,> 100 µM,O=C(CC(=O)c1cc(=O)[nH]o1)c1ccc(Oc2ccccc2)cc1
97 µM,63.2 µM,O=C(CC(=O)c1nnn[nH]1)c1ccc(Oc2ccccc2)cc1
5.44 µM,7.31 µM,O=C(O)C(=O)CC(=O)c1cccc(Oc2ccccc2)c1
1.85 µM,7.65 µM,O=C(O)C(=O)CC(=O)c1ccc(-c2ccccc2)s1
1.59 µM,1.36 µM,COc1ccc(-c2cccc(C(=O)CC(=O)C(=O)O)c2)cc1
